Measured values from the array DNA melting data of Ke et al. (doi:10.1101/2024.01.08.574731).

Key:
[1] = folding enthalpy; higher = less favourable; fluorescence melt of hairpins on a sequencing array, two-state fit; conditions: sodium 0.088 M
How it was run: (§1)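 Folding enthalpy and melting temperature come from bootstrapped two-state fits to Cy3 fluorescence of library hairpins carrying annealed Cy3 and quencher oligos on a sequenced MiSeq flow cell. Imaging was done in 50 mM Na-HEPES pH 8.0, 25 mM NaCl, stepping by 2.5 °C up to 60 °C, and signals were normalised to pre-quench Cy3 and to control constructs. Results of four replicates were combined by inverse variance, and fitted temperatures were raised by 9.35 °C to match UV melts.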

[2] = melting temperature; fluorescence melt of hairpins on a sequencing array, two-state fit, raised by 9.35 °C to match UV melts; conditions: sodium 0.088 M
How it was run: as §1

Row | Sequence | folding enthalpy [1] | Tm [2]
1 | GGCCGTGGAAACATGGCC ((((.((....)).)))) | -44.6 kcal/mol | 61.8 °C
2 | CGAACGGAAACGTTGTCG ((((((....)))..))) | -14.1 kcal/mol | 36.3 °C
3 | GCAATGCGAAAGCTCTGC (((..((....))..))) | -16.1 kcal/mol | 37.2 °C
4 | GCGGACGAAAGTCTCGC ((((((....))).))) | -18.9 kcal/mol | 55.2 °C
5 | GTAAGGGAAACCTTAC ((((((....)))))) | -26.2 kcal/mol | 48 °C
6 | GTGCTCGGAAACGAACAC (((.(((....))).))) | -35.3 kcal/mol | 47.6 °C
7 | ATGACGAAAGTCAT (((((....))))) | -19.1 kcal/mol | 56.8 °C
8 | GGAAAGCGAAAGCTGTCC (((.(((....))).))) | -23.8 kcal/mol | 53.9 °C
9 | GTCCTGGAAACAGGAC ((((((....)))))) | -38.6 kcal/mol | 63 °C
10 | GCACGCCGAAAGGCTTGC (((.(((....))).))) | -28.7 kcal/mol | 58.3 °C
11 | GCCACCCGAAAGGGGGC (((.(((....)))))) | -22.8 kcal/mol | 68.5 °C
12 | GTAACCGAAAGGTTAC ((((((....)))))) | -29 kcal/mol | 67.1 °C
13 | GGACCCGAAAGGGGGTCC ((((((....)))..))) | -27.1 kcal/mol | 63.8 °C
14 | GCAACTCCGAAAGGATGC (((..(((....)))))) | -19.8 kcal/mol | 38.1 °C
15 | GACTGTCCGAAAGGAGTC (((..(((....)))))) | -14.6 kcal/mol | 36.1 °C
16 | GAGTGGGCGAAAGCCCTC (((..(((....)))))) | -8.27 kcal/mol | 34 °C
17 | CGCGGACTAATCCGCG ((((((....)))))) | -38.3 kcal/mol | 65.9 °C
18 | GTACTAGGAAACTGGTAC ((((.((....)).)))) | -31.4 kcal/mol | 42.2 °C
19 | GATTACCGAAAGGTGATC (((.(((....))).))) | -37.5 kcal/mol | 51.8 °C
20 | GCACGCGGAAACGCGTAC (.(((((....))))).) | -10.1 kcal/mol | 48.1 °C
21 | GATCACTGTTGTGATC ((((((....)))))) | -31.8 kcal/mol | 57.5 °C
22 | CTACTGAAAAGTAG (((((....))))) | -13.5 kcal/mol | 44.3 °C
23 | GCGCAGGGAAACCCGCGC ((((.((....)).)))) | -34 kcal/mol | 66.8 °C

Row | Sequence | folding enthalpy [1] | Tm [2]
24 | GCCTGGCGAAAGCGACGC ((.(.((....)).).)) | -6.72 kcal/mol | 36 °C
25 | GGAACGGGAAACCGTTTC (.(((((....))))).) | -24.5 kcal/mol | 49.7 °C
26 | GATAAACCGAAAGGTATC (((..(((....)))))) | -13.9 kcal/mol | 30 °C
27 | GTGCGGGCGAAAGCCCAC (((..(((....)))))) | -10.3 kcal/mol | 62.1 °C
28 | GTGCTTGGAAACAAGCAC (((((((....))))))) | -38.7 kcal/mol | 68.1 °C
29 | GGCGCCGAAAGGCAAGCC ((((((....)))..))) | -21.7 kcal/mol | 63.8 °C
30 | GCCCCGCGAAAGCTTGGC (((..((....))..))) | -19.9 kcal/mol | 43.1 °C
31 | GGTGTCGAAAGACCACC ((((((....))).))) | -27.6 kcal/mol | 49.7 °C
32 | GATAGGGGAAACCTTATC ((((.((....)).)))) | -25.5 kcal/mol | 33.6 °C
33 | GGTTAGGGAAACTTAACC (((((.(....).))))) | -25.1 kcal/mol | 37.6 °C
34 | GCAAGCGAAAGCTACTGC ((((((....)))..))) | -13.2 kcal/mol | 37.3 °C
35 | GTTCTGGGAAACCAGAGC (.(((((....))))).) | -24.2 kcal/mol | 46.3 °C
36 | GCCGGCGCGAAAGCGGGC (((..(((....)))))) | -14.4 kcal/mol | 63 °C
37 | GATCGTCAGTACGATC ((((((....)))))) | -42.8 kcal/mol | 53.7 °C
38 | GTCCCGGGAAACTGGGGC (.(((.(....).))).) | -41.1 kcal/mol | 48.6 °C
39 | GCTGAGCGAAAGCTAGGC ((..(((....)))..)) | -20.3 kcal/mol | 52.7 °C
40 | GATCGGGGAGCCGATC ((((((....)))))) | -35.1 kcal/mol | 59.5 °C
41 | GAGCACCGAAAGGTACTC (((.(((....))).))) | -36.7 kcal/mol | 50 °C
42 | GATCAAAATTTTGATC ((((((....)))))) | -40.1 kcal/mol | 48.3 °C
43 | GCGTCGCACGC ((((...)))) | -17.5 kcal/mol | 64.5 °C
44 | GTTGTCCCGAAAGGGAAC (((..(((....)))))) | -20.7 kcal/mol | 50.4 °C
45 | GAGGTGGGAAACTGCCTC ((((..(....)..)))) | -31.5 kcal/mol | 42.7 °C
46 | GATCAGAGCCCTGATC ((((((....)))))) | -36.5 kcal/mol | 47.7 °C

Row | Sequence | folding enthalpy [1] | Tm [2]
47 | GCCGAGACGAAAGTCGGC (((..(((....)))))) | -28.4 kcal/mol | 61.8 °C
48 | GATCTGCAACAGATC ((((((...)))))) | -28.8 kcal/mol | 46.3 °C
49 | GACGGCGAAAGCCGGTC ((((((....))).))) | -11.6 kcal/mol | 64 °C
50 | GGCGGATCGAAAGATGCC (((..(((....)))))) | -22.7 kcal/mol | 46.1 °C
51 | GACATAGGAAACTATGTC (((((((....))))))) | -35.6 kcal/mol | 53.5 °C
52 | GGTATGCGAAAGCAACC (((.(((....)))))) | -14.5 kcal/mol | 47.7 °C
53 | CGTTCGGAAACGAGTACG ((((((....)))..))) | -18.8 kcal/mol | 35.9 °C
54 | CGATCGCGGAAACGCTCG (((..(((....)))))) | -15.4 kcal/mol | 36.8 °C
55 | GACCAAACGAAAGTTGTC (((..(((....)))))) | -13.8 kcal/mol | 31 °C
56 | GAGCGTGCGAAAGCACTC (((..(((....)))))) | -5.83 kcal/mol | 26.9 °C
57 | GTAATGGGAAACCGTTAC ((((.((....)).)))) | -34.3 kcal/mol | 44.1 °C
58 | CGCGTTCGGAAACGAGCG (((..(((....)))))) | -19.6 kcal/mol | 48.5 °C
59 | GCCCTCCGAAAGGAAGGC (((.(((....))).))) | -30.8 kcal/mol | 53 °C
60 | GCGATATGTCGC ((((....)))) | -26.4 kcal/mol | 55 °C
61 | GGAGGCCGAAAGGCTCC (((.(((....)))))) | -21.1 kcal/mol | 57.2 °C
62 | GACGTGGGAAACTACGTC (((((.(....).))))) | -38.4 kcal/mol | 52.5 °C
63 | TATACGAAAGTATA (((((....))))) | -14.9 kcal/mol | 42.1 °C
64 | GATCATAAGAATGATC ((((((....)))))) | -27.7 kcal/mol | 40.1 °C
65 | GGAGACGGAAACATCTCC (((((.(....).))))) | -31.8 kcal/mol | 39.5 °C
66 | GTTGGCGAAAGCCTCAAC ((((((....)))..))) | -10.6 kcal/mol | 29.9 °C
67 | CGTGAACGGAAACGTACG (((..(((....)))))) | -21.1 kcal/mol | 35.3 °C
68 | GTACCCGAAAGGGATTAC ((((((....)))..))) | -9.27 kcal/mol | 25.7 °C
69 | GGATGCGGAAACACATCC (((((.(....).))))) | -44.2 kcal/mol | 47.9 °C

Row | Sequence | folding enthalpy [1] | Tm [2]
70 | GCAGACGGAAACGTCCGC ((.((((....)))).)) | -24 kcal/mol | 52.6 °C
71 | GGTATTGGAAACAATATC (.(((((....))))).) | -24.9 kcal/mol | 37.1 °C
72 | GATGCAGGAAACCGCATC (((((.(....).))))) | -33.5 kcal/mol | 49.9 °C
73 | GTCAGCGAAAGCTCCGAC ((((((....)))..))) | -13.5 kcal/mol | 28.9 °C
74 | GAAGAAGCGAAAGCTTTC (((..(((....)))))) | -9.3 kcal/mol | 30.1 °C
75 | GCCTGAGCGAAAGCTGGC (((..(((....)))))) | -25.7 kcal/mol | 52.6 °C
76 | GCGCTGCGAAAGCTACGC (((..((....))..))) | -23 kcal/mol | 55.8 °C
77 | GACTCGGAAACGAGTC ((((((....)))))) | -32.8 kcal/mol | 66.4 °C
78 | GTAGGCGAAAGCCATAC ((((((....))).))) | -11.2 kcal/mol | 43.8 °C
79 | GTTCGACGAAAGTCTAAC (((.(((....))).))) | -24.8 kcal/mol | 42.5 °C
80 | GATCGGATCTCCGATC ((((((....)))))) | -40.4 kcal/mol | 56.7 °C
81 | GAGCGGCGAAAGCCACTC (((.(((....))).))) | -24.5 kcal/mol | 58 °C
82 | GTTAGTGAAAACTAAC ((((((....)))))) | -33.4 kcal/mol | 49.3 °C
83 | GTCCCACGAAAGTGAGAC (((.(((....))).))) | -30.2 kcal/mol | 49.4 °C
84 | GATCCTAAAAGGATC ((((((...)))))) | -36.3 kcal/mol | 54.3 °C
85 | GGACGTGGAAACACATCC (((.(((....))).))) | -25.9 kcal/mol | 41.1 °C
86 | GTAACCGAAAGGTCTTAC ((((((....)))..))) | -11.6 kcal/mol | 30.6 °C
87 | GATCCAAGGGTGGATC ((((((....)))))) | -32 kcal/mol | 48.4 °C
88 | GCTTGGCGAAAGCCCGGC ((..(((....)))..)) | -14.4 kcal/mol | 45.4 °C
89 | GTCAGAACGAAAGTTGAC (((..(((....)))))) | -21.5 kcal/mol | 36.9 °C
90 | GCGGGTACGAAAGTACGC (((..(((....)))))) | -13.8 kcal/mol | 51.5 °C
91 | CGCACGGAAACGTAGCG ((((((....))).))) | -30.4 kcal/mol | 53.8 °C
92 | GATCTTGTTAAGATC ((((((...)))))) | -30.1 kcal/mol | 45.8 °C
